What is called IC50 is the concentration that inhibits the measured activity by half. Lower therefore signals greater potency. Broadly, the Ki is a measure of affinity in units of concentration, obtained from inhibition or displacement. A high value points to weaker binding.

The first assay relates to Human immunodeficiency virus 1. The experiment in a line: Antiviral activity against HIV1 LAI isolate in human MT2 cells. The format is functional, organism-based. To be noted: Human immunodeficiency virus 1, MT2. The procedure, abridged:
(§1)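 MT-2 cells (2 × 10⁴/mL) were infected with 100 TCID₅₀ of virus and incubated with various drug concentrations at 37 °C for 7 days. MTT was then added for 2 h at 37 °C, formazan was dissolved in acidified 2-propanol with 4% Triton X-100, and optical density was read. Assays were run in duplicate or triplicate.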
As for `Cc1c(O)cccc1C(=O)N[C@@H](CSc1ccccc1)[C@H](O)CN1C[C@H]2CCCC[C@H]2C[C@H]1C(=O)NC(C)(C)C`, the IC50 was 10 nM.
Same read-out and setting: in the case of `CC(C)(C)NC(=O)[C@@H]1C[C@@H]2CCCC[C@@H]2CN1C[C@@H](O)[C@H](Cc1ccccc1)NC(=O)[C@H](CC(N)=O)NC(=O)c1ccc2ccccc2n1` it was 24 nM.
Compound `CC(C)CN(C[C@@H](O)[C@H](Cc1ccccc1)NC(=O)O[C@H]1CCOC1)S(=O)(=O)c1ccc(N)cc1` gave an IC50 of 24 nM.
On the same count and under the same terms, in the case of `CC(C)CN(CC(O)C(Cc1ccccc1)NC(=O)O[C@H]1C[C@H]2CCC[C@H]2C1)S(=O)(=O)c1ccc(CO)cc1` (some centres not stated) it was above 1000 nM.

The test system of another assay is Human immunodeficiency virus 1. The experiment in a line: Antiviral activity against HIV1 LAI isolate in human PHA-PBMC cells. It counts as functional, organism-based. To be noted: Human immunodeficiency virus 1, PBMC. The method in brief: (§2)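 PHA-activated PBMC (1 × 10⁶/mL) were exposed to 50 TCID₅₀ of each isolate and cultured with or without drug in 10-fold serial dilutions. On day 7, supernatant p24 Gag was measured by chemiluminescent enzyme immunoassay. IC₅₀ was the concentration suppressing p24 production by 50% relative to drug-free control cultures. Assays were run in triplicate.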
`Cc1c(O)cccc1C(=O)N[C@@H](CSc1ccccc1)[C@H](O)CN1C[C@H]2CCCC[C@H]2C[C@H]1C(=O)NC(C)(C)C` yielded an IC50 of 14 nM. This counts as double-digit nanomolar.
Same read-out and setting: in the case of `CC(C)(C)NC(=O)[C@@H]1C[C@@H]2CCCC[C@@H]2CN1C[C@@H](O)[C@H](Cc1ccccc1)NC(=O)[C@H](CC(N)=O)NC(=O)c1ccc2ccccc2n1` it was 14 nM; in that of `CC(C)CN(C[C@@H](O)[C@H](Cc1ccccc1)NC(=O)O[C@H]1CCOC1)S(=O)(=O)c1ccc(N)cc1`, 34 nM.

The test system of a further assay is Human immunodeficiency virus 1. In words: Antiviral activity against HIV1 BA-L isolate in human PHA-PBMC cells. The conditions noted are these: Human immunodeficiency virus 1, PBMC. The format is functional, organism-based. The procedure, abridged:
as §2
On to `Cc1c(O)cccc1C(=O)N[C@@H](CSc1ccccc1)[C@H](O)CN1C[C@H]2CCCC[C@H]2C[C@H]1C(=O)NC(C)(C)C`, for which the IC50 came to 7 nM.
The same measure, in the same setting: in the case of `CC(C)(C)NC(=O)[C@@H]1C[C@@H]2CCCC[C@@H]2CN1C[C@@H](O)[C@H](Cc1ccccc1)NC(=O)[C@H](CC(N)=O)NC(=O)c1ccc2ccccc2n1` it was 18 nM; in that of `CC(C)CN(C[C@@H](O)[C@H](Cc1ccccc1)NC(=O)O[C@H]1CCOC1)S(=O)(=O)c1ccc(N)cc1`, 29 nM.

The test system of a further assay is Human immunodeficiency virus 2. The experiment in a line: Antiviral activity against HIV2 EHO isolate in human MT2 cells. The format is functional, organism-based. The conditions noted are these: Human immunodeficiency virus 2, MT2. The method in brief:
as §1
`Cc1c(O)cccc1C(=O)N[C@@H](CSc1ccccc1)[C@H](O)CN1C[C@H]2CCCC[C@H]2C[C@H]1C(=O)NC(C)(C)C` displayed an IC50 of 20 nM. This lies in the double-digit nanomolar range.
`CC(C)(C)NC(=O)[C@@H]1C[C@@H]2CCCC[C@@H]2CN1C[C@@H](O)[C@H](Cc1ccccc1)NC(=O)[C@H](CC(N)=O)NC(=O)c1ccc2ccccc2n1` had an IC50 of 1.9 nM. Compared with the last compound, the IC50 is about 11-fold lower.
On to `CC(C)CN(C[C@@H](O)[C@H](Cc1ccccc1)NC(=O)O[C@H]1CCOC1)S(=O)(=O)c1ccc(N)cc1`, for which the IC50 is 440 nM.

In another assay the test system is Human immunodeficiency virus 1. The experiment in a line: Antiviral activity against multi drug-resistant HIV1 ET variant in human PHA-PBMC cells. It counts as functional, organism-based. To be noted: Human immunodeficiency virus 1, PBMC. The procedure, abridged: (§3)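 PHA-activated peripheral blood mononuclear cells (1 × 10⁶/mL) infected with 50 TCID₅₀ of each isolate and cultured with or without drug in 10-fold serial dilutions. On day 7, p24 Gag protein in the supernatant was measured by automated chemiluminescent enzyme immunoassay. IC₅₀ was the concentration suppressing p24 production by 50% relative to drug-free control cultures. Assays were run in triplicate.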
Turning to `Cc1c(O)cccc1C(=O)N[C@@H](CSc1ccccc1)[C@H](O)CN1C[C@H]2CCCC[C@H]2C[C@H]1C(=O)NC(C)(C)C`, the IC50 turned out to be 32 nM. In other words, the double-digit nanomolar range.
Still for that read-out and setting: in the case of `CC(C)(C)NC(=O)[C@@H]1C[C@@H]2CCCC[C@@H]2CN1C[C@@H](O)[C@H](Cc1ccccc1)NC(=O)[C@H](CC(N)=O)NC(=O)c1ccc2ccccc2n1` it was 17 nM.
Same read-out and setting: in the case of `CC(C)CN(C[C@@H](O)[C@H](Cc1ccccc1)NC(=O)O[C@H]1CCOC1)S(=O)(=O)c1ccc(N)cc1` it was 23 nM.

The test system of a further assay is Human immunodeficiency virus 1. In words: Antiviral activity against multi drug-resistant HIV1 B variant in human PHA-PBMC cells. The format is functional, organism-based. To be noted: Human immunodeficiency virus 1, PBMC. The procedure, abridged: as §3
`Cc1c(O)cccc1C(=O)N[C@@H](CSc1ccccc1)[C@H](O)CN1C[C@H]2CCCC[C@H]2C[C@H]1C(=O)NC(C)(C)C`: the IC50 was above 1000 nM.
On the same count and under the same terms, in the case of `CC(C)CN(C[C@@H](O)[C@H](Cc1ccccc1)NC(=O)O[C@H]1CCOC1)S(=O)(=O)c1ccc(N)cc1` it was 290 nM.

In another assay the target is Human immunodeficiency virus type 1 protease (Human immunodeficiency virus 1, UniProt Q72874). The experiment in a line: Inhibition of HIV1 protease.
Conditions: not given
Turning to `CC(C)CN(CC(O)C(Cc1ccccc1)NC(=O)O[C@H]1C[C@H]2CCC[C@H]2C1)S(=O)(=O)c1ccc(CO)cc1` (some centres not stated), the affinity, expressed as Ki, was 5.3 nM. This lies in the single-digit nanomolar range.

The next assay deals with Human immunodeficiency virus 1. The experiment in a line: Antiviral activity against multi drug-resistant HIV1 C variant in human PHA-PBMC cells. The conditions noted are these: Human immunodeficiency virus 1, PBMC. It counts as functional, organism-based. The method in brief:
as §3
Turning to `Cc1c(O)cccc1C(=O)N[C@@H](CSc1ccccc1)[C@H](O)CN1C[C@H]2CCCC[C@H]2C[C@H]1C(=O)NC(C)(C)C`, half-maximal inhibition (IC50) was put at 310 nM.
The same measure, in the same setting: in the case of `CC(C)(C)NC(=O)[C@@H]1C[C@@H]2CCCC[C@@H]2CN1C[C@@H](O)[C@H](Cc1ccccc1)NC(=O)[C@H](CC(N)=O)NC(=O)c1ccc2ccccc2n1` it was 100 nM; in that of `CC(C)CN(C[C@@H](O)[C@H](Cc1ccccc1)NC(=O)O[C@H]1CCOC1)S(=O)(=O)c1ccc(N)cc1`, 300 nM.

The test system of the next assay is Human immunodeficiency virus 1. The experiment in a line: Antiviral activity against multi drug-resistant HIV1 G variant in human PHA-PBMC cells. It counts as functional, organism-based. The conditions noted are these: Human immunodeficiency virus 1, PBMC. The method in brief:
as §3
`Cc1c(O)cccc1C(=O)N[C@@H](CSc1ccccc1)[C@H](O)CN1C[C@H]2CCCC[C@H]2C[C@H]1C(=O)NC(C)(C)C` showed an IC50 of 170 nM.
Turning to `CC(C)(C)NC(=O)[C@@H]1C[C@@H]2CCCC[C@@H]2CN1C[C@@H](O)[C@H](Cc1ccccc1)NC(=O)[C@H](CC(N)=O)NC(=O)c1ccc2ccccc2n1`, half-maximal inhibition (IC50) was put at 59 nM.
The same measure, in the same setting: in the case of `CC(C)CN(C[C@@H](O)[C@H](Cc1ccccc1)NC(=O)O[C@H]1CCOC1)S(=O)(=O)c1ccc(N)cc1` it was 310 nM.

Another assay has as its system Human immunodeficiency virus 1. In words: Antiviral activity against multi drug-resistant HIV1 TM variant in human PHA-PBMC cells. To be noted: Human immunodeficiency virus 1, PBMC. The format is functional, organism-based. The method in brief: as §3
In turn, `Cc1c(O)cccc1C(=O)N[C@@H](CSc1ccccc1)[C@H](O)CN1C[C@H]2CCCC[C@H]2C[C@H]1C(=O)NC(C)(C)C` gave an IC50 above 1000 nM.
On the same count and under the same terms, in the case of `CC(C)(C)NC(=O)[C@@H]1C[C@@H]2CCCC[C@@H]2CN1C[C@@H](O)[C@H](Cc1ccccc1)NC(=O)[C@H](CC(N)=O)NC(=O)c1ccc2ccccc2n1` it was 250 nM; in that of `CC(C)CN(C[C@@H](O)[C@H](Cc1ccccc1)NC(=O)O[C@H]1CCOC1)S(=O)(=O)c1ccc(N)cc1`, 220 nM.

The test system of a further assay is Human immunodeficiency virus 1. In words: Antiviral activity against multi drug-resistant HIV1 EV variant in human PHA-PBMC cells. The format is functional, organism-based. To be noted: Human immunodeficiency virus 1, PBMC. The method in brief: as §3
As for `Cc1c(O)cccc1C(=O)N[C@@H](CSc1ccccc1)[C@H](O)CN1C[C@H]2CCCC[C@H]2C[C@H]1C(=O)NC(C)(C)C`, the IC50 was above 1000 nM.
Same read-out and setting: in the case of `CC(C)(C)NC(=O)[C@@H]1C[C@@H]2CCCC[C@@H]2CN1C[C@@H](O)[C@H](Cc1ccccc1)NC(=O)[C@H](CC(N)=O)NC(=O)c1ccc2ccccc2n1` it was above 1000 nM.
Same read-out and setting: in the case of `CC(C)CN(C[C@@H](O)[C@H](Cc1ccccc1)NC(=O)O[C@H]1CCOC1)S(=O)(=O)c1ccc(N)cc1` it was above 1000 nM.

A further assay relates to Human immunodeficiency virus 1. In words: Antiviral activity against multi drug-resistant HIV1 ES variant in human PHA-PBMC cells. The format is functional, organism-based. The conditions noted are these: Human immunodeficiency virus 1, PBMC. The procedure, abridged: as §3
In the case of `Cc1c(O)cccc1C(=O)N[C@@H](CSc1ccccc1)[C@H](O)CN1C[C@H]2CCCC[C@H]2C[C@H]1C(=O)NC(C)(C)C`, the IC50 is above 1000 nM.
The compound `CC(C)(C)NC(=O)[C@@H]1C[C@@H]2CCCC[C@@H]2CN1C[C@@H](O)[C@H](Cc1ccccc1)NC(=O)[C@H](CC(N)=O)NC(=O)c1ccc2ccccc2n1` showed an IC50 above 1000 nM.
On the same count and under the same terms, in the case of `CC(C)CN(C[C@@H](O)[C@H](Cc1ccccc1)NC(=O)O[C@H]1CCOC1)S(=O)(=O)c1ccc(N)cc1` it was above 1000 nM.

A further assay deals with Human immunodeficiency virus 1. The experiment in a line: Antiviral activity against multi drug-resistant HIV1 K variant in human PHA-PBMC cells. It counts as functional, organism-based. The conditions noted are these: Human immunodeficiency virus 1, PBMC. The procedure, abridged: as §3
Turning to `Cc1c(O)cccc1C(=O)N[C@@H](CSc1ccccc1)[C@H](O)CN1C[C@H]2CCCC[C@H]2C[C@H]1C(=O)NC(C)(C)C`, the IC50 is above 1000 nM.
Same read-out and setting: in the case of `CC(C)(C)NC(=O)[C@@H]1C[C@@H]2CCCC[C@@H]2CN1C[C@@H](O)[C@H](Cc1ccccc1)NC(=O)[C@H](CC(N)=O)NC(=O)c1ccc2ccccc2n1` it was 20 nM.
The same measure, in the same setting: in the case of `CC(C)CN(C[C@@H](O)[C@H](Cc1ccccc1)NC(=O)O[C@H]1CCOC1)S(=O)(=O)c1ccc(N)cc1` it was 68 nM.

The values above are taken from ChEMBL document CHEMBL1146019, “Structure-based design of novel HIV-1 protease inhibitors to combat drug resistance” (J Med Chem, 2006).
